Data on 10 molecules can be found in ChEMBL document CHEMBL3774315, “Discovery of new low-molecular-weight p53-Mdmx disruptors and their anti-cancer activities” (Bioorg Med Chem, 2016).

pIC50: −log10 of the molar value. Calls of active or inactive are those of the source. The rule behind the calls is not given here.

The subject of data set [1] is MCF7. The data set can be described thus: Upregulation of p53 in human MCF7 cells after 24 hrs by Western blot analysis. In kind it is functional, cell-based. A digest of the protocol: (§1)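 MCF-7 cells plated at 1.0 × 10^6 per 60-mm dish, grown 24 h, washed and given fresh medium for another 24 h. Treated with compound or 0.1% DMSO for 24 or 48 h. Floating and adherent cells lysed in Tris/NaCl/EDTA/EGTA/NP-40 buffer with Na3VO4, NaF, DTT, PMSF and protease inhibitors. 10 µg protein separated by SDS-PAGE, probed with primary antibodies at 1:1000, detected by ECL chemiluminescence.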
(In western blotting, separated proteins are transferred to a membrane and probed.)

Data set [2] has as its system MCF7. Description: Upregulation of p21 in human MCF7 cells after 24 hrs by Western blot analysis. It counts as functional, cell-based. In outline: as §1
Data set [3] concerns MCF7. Description: Upregulation of Mdm2 in human MCF7 cells after 24 hrs by Western blot analysis. It counts as functional, cell-based. A digest of the protocol:
as §1

The next data set relates to IMR-32. Description: Increase in p53 expression in human IMR32 cells nuclei after 24 hrs by DAPI staining based immunofluorescence microscopy. It counts as functional, cell-based. A digest of the protocol:
(§2)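 Cells seeded at 3.0 × 10^4/mL in chamber slides and grown 24 h, then exposed to 10 µM sample for a further 24 h. Fixed in 3% paraformaldehyde (25 °C, 30 min), permeabilized with 0.05% Triton X-100 and blocked with 3% BSA. Stained with anti-p53 (1:50, overnight, 4 °C) and an Alexa 488 secondary (1:200, 30 min). Nuclei counterstained with DAPI; examined by fluorescence/confocal microscopy.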

For data set [4], the system named is MCF7. The data set can be described thus: Increase in p53 expression in human MCF7 cells nuclei after 24 hrs by DAPI staining based immunofluorescence microscopy. It counts as functional, cell-based. A digest of the protocol: as §2
For data set [5], the target named is Tumour suppressor p53/oncoprotein Mdm2 (Homo sapiens, UniProt P04637+Q00987). The data set can be described thus: Inhibition of Flag-tagged p53/GST-tagged Mdm2 (unknown origin) expressed in Escherichia coli BL21 after 1 hr by ELISA microplate reader method.
Sequence of Tumour suppressor p53/oncoprotein Mdm2 (P04637 whole entry): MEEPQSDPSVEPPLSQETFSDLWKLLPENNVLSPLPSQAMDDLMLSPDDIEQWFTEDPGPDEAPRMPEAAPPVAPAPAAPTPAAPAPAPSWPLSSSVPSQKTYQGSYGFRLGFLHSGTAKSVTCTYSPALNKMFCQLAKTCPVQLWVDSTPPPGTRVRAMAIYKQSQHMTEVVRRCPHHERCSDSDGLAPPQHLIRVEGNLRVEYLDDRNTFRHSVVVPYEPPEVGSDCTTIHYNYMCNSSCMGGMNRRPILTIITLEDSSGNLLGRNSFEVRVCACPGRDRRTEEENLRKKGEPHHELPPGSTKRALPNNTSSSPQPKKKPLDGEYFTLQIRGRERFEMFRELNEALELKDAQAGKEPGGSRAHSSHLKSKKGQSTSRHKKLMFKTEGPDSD
Sequence of Tumour suppressor p53/oncoprotein Mdm2 (Q00987 whole entry): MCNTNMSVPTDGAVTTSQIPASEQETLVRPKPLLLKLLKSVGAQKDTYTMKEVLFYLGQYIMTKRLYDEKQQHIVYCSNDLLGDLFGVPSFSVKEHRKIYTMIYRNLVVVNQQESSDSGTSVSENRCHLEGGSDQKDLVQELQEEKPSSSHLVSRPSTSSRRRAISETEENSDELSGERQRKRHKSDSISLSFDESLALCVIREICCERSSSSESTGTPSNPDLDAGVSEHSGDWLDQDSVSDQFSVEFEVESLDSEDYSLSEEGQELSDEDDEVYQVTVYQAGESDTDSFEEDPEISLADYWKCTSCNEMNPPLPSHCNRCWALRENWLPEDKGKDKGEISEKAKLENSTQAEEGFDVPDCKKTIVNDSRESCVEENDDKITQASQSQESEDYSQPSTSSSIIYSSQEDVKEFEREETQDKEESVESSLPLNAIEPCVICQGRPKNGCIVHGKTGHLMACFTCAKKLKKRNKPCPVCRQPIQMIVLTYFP
Data set [6] deals with Tumour suppressor protein p53/Mdm4 (Homo sapiens, UniProt O15151+P04637). Description: Inhibition of Flag-tagged p53/GST-tagged Mdmx (unknown origin) expressed in Escherichia coli BL21 after 1 hr by ELISA microplate reader method.
Sequence of Tumour suppressor protein p53/Mdm4 (P04637 whole entry): as the sequence (P04637 whole entry) above
Sequence of Tumour suppressor protein p53/Mdm4 (O15151 whole entry): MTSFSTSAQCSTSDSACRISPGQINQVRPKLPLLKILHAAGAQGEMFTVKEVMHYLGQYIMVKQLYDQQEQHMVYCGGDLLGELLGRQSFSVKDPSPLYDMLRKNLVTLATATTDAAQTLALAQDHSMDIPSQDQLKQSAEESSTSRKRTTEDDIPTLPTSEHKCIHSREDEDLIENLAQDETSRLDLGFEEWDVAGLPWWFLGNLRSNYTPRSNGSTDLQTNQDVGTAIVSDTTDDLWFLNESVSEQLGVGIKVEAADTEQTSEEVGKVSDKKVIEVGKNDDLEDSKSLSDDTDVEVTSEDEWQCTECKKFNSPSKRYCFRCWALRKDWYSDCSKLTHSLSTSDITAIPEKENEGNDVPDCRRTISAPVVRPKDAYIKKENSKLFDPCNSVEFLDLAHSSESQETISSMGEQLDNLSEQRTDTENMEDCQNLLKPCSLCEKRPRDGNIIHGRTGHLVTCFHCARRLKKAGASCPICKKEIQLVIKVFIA
The target of data set [7] is Cellular tumor antigen p53/Death-associated protein kinase 1 (Homo sapiens, UniProt P04637+P53355). Description: Inhibition of Flag-tagged p53/GST-tagged DAPK1 (unknown origin) expressed in Escherichia coli BL21 after 1 hr by ELISA microplate reader method.
Sequence of Cellular tumor antigen p53/Death-associated protein kinase 1 (P04637 whole entry): as the sequence (P04637 whole entry) above
Sequence of Cellular tumor antigen p53/Death-associated protein kinase 1 (P53355 whole entry): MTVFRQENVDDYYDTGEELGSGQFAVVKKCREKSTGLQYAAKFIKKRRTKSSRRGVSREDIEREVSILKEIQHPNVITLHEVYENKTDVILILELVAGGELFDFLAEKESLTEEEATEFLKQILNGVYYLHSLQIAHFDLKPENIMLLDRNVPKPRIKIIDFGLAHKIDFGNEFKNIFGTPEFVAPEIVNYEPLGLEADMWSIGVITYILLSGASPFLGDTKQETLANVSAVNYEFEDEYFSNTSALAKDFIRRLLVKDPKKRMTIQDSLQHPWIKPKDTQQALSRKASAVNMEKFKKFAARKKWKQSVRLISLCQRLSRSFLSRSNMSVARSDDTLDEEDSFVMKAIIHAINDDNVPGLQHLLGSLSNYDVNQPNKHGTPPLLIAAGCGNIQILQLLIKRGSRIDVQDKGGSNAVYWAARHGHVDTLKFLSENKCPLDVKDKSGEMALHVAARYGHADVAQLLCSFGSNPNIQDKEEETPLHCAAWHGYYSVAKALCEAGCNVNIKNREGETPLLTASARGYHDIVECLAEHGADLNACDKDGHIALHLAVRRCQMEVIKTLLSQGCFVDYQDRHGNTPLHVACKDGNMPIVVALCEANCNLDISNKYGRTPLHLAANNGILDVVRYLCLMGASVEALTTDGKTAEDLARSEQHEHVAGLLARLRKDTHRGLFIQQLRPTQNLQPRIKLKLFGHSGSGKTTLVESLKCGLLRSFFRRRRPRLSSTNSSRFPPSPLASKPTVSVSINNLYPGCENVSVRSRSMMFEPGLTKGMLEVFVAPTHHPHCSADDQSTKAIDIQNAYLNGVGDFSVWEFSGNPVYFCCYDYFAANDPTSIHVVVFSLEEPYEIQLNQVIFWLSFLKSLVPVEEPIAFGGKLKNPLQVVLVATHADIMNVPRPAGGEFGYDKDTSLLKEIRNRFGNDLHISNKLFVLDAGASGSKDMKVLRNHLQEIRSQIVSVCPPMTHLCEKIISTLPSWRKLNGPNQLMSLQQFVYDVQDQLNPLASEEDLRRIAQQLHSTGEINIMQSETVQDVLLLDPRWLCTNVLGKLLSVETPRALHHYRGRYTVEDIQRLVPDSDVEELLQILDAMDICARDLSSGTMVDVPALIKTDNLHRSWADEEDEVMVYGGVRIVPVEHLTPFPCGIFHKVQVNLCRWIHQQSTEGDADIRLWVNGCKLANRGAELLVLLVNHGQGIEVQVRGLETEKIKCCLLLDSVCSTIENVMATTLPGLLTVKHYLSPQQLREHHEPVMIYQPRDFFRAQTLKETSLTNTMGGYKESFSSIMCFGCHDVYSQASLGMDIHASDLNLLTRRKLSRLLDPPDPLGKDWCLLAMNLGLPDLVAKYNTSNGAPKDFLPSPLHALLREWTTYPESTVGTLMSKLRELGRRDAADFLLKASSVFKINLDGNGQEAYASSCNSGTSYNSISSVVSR
The target of data set [8] is Cellular tumor antigen p53/Peptidyl-prolyl cis-trans isomerase D (Homo sapiens, UniProt P04637+Q08752). Description: Inhibition of Flag-tagged p53/GST-tagged PPID (unknown origin) expressed in Escherichia coli BL21 after 1 hr by ELISA microplate reader method.
Sequence of Cellular tumor antigen p53/Peptidyl-prolyl cis-trans isomerase D (P04637 whole entry): as the sequence (P04637 whole entry) above
Sequence of Cellular tumor antigen p53/Peptidyl-prolyl cis-trans isomerase D (Q08752 whole entry): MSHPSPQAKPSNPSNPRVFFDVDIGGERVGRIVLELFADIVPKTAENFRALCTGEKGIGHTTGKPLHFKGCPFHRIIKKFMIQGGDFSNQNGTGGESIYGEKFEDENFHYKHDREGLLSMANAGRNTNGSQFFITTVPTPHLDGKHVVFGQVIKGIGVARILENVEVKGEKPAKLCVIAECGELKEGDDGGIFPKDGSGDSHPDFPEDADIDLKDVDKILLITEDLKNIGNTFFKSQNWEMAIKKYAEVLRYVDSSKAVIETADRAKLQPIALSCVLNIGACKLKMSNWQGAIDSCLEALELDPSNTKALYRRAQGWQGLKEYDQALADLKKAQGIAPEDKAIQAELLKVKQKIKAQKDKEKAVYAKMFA
The subject of data set [9] is MCF7. The data set can be described thus: Cytotoxicity against human MCF7 cells expressing WT p53 and Mdmx assessed as growth inhibition after 48 hrs by crystal violet staining based spectrophotometry. It counts as functional, cell-based. In outline:
(§3)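 Cells seeded at 2 × 10^4 per well and held 24 h at 37 °C in 5% CO2. Serial dilutions (0, 10, 15, 20, 25 or 30 µM) then added for 48 h. Cells stained 15 min with crystal violet (0.75% dye, 0.25% NaCl, 1.75% formaldehyde, 50% EtOH) and read at 600 nm. Viability is expressed as percent of untreated control.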

A further data set relates to A-427. Description: Cytotoxicity against human A427 cells expressing WT p53 and Mdmx assessed as growth inhibition after 48 hrs by crystal violet staining based spectrophotometry. It counts as functional, cell-based. A digest of the protocol:
as §3

The next data set relates to HCT-116. Description: Cytotoxicity against human HCT116 cells expressing WT p53 and Mdmx assessed as growth inhibition after 48 hrs by crystal violet staining based spectrophotometry. In kind it is functional, cell-based. In outline: as §3
A further data set deals with A-431. Description: Cytotoxicity against human A431 cells expressing mutant p53 assessed as growth inhibition after 48 hrs by crystal violet staining based spectrophotometry. In kind it is functional, cell-based. In outline: as §3
For another data set, the system named is MDA-MB-468. Description: Cytotoxicity against human MDA-MB-468 cells expressing mutant p53 assessed as growth inhibition after 48 hrs by crystal violet staining based spectrophotometry. In kind it is functional, cell-based. In outline: as §3
A short description of data set [10]: Antitumor activity against human HCT116 cells xenografted in nude BALB/c mouse assessed as decrease in tumor growth at 100 mg/kg/day, po administered every other day until day 38 and measured on day 40. It counts as functional. Particulars: HCT-116, po. A digest of the protocol: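 Female BALB/c-nu/nu mice, 6 weeks old, given HCT116 cells (1.5 × 10^6 in 100 µL Matrigel) subcutaneously in the back. Once tumours reached 70–143 mm3, drug (2.0 mg/200 µL) or vehicle (0.1% Tween 80, 200 µL) was given orally every other day to day 38. Tumour length/width and body weight were tracked. Result expressed as mean treated tumour volume as % of control mean.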

Data set [11] deals with Mus musculus. Description: Toxicity in human HCT116 cells xenografted nude BALB/c mouse assessed as body weight loss at 100 mg/kg/day, po administered every other day until day 38 and measured on day 40. The following applies: in vivo. It counts as organism-based, HCT-116. In outline: (§4)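 HCT116 cells (1.5 × 10^6 per 100 µL Matrigel) injected s.c. into the backs of 6-week-old female BALB/c-nu/nu mice. Once tumors reached 70–143 mm3, compound (2.0 or 3.0 mg/200 µL) or vehicle (0.1% Tween 80, 200 µL) was given orally every other day until day 38. n = 6 or 9 treated, 7 control. Tumor length, width and body weight were monitored. Activity is mean treated tumor volume as a percentage of control.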
(Xenograft models place foreign cells or tissue in a host animal.)

The test system of data set [12] is Mus musculus. The data set can be described thus: Upregulation of Mdm2 protein expression in human HCT116 cells xenografted nude BALB/c mouse tumors at 150 mg/kg/day, po administered every other day until day 38 and measured on day 40 by Western blot analysis. In kind it is functional, organism-based. The following applies: HCT-116. A digest of the protocol:
(§5)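 Tumors excised at day 40 from orally dosed HCT116-xenograft nude mice, frozen in liquid nitrogen, ground and suspended in lysis buffer, then spun at 15,000 × g at 4 °C. 10 µg protein (measured by BCA) run on SDS-PAGE, blotted to PVDF and probed for p53, Mdm2, p21 and cleaved caspase 3 (1:1000) or full-length caspase 3 (3:1000). ECL detection.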

Data set [13] concerns Mus musculus. The data set can be described thus: Upregulation of p53 protein expression in human HCT116 cells xenografted nude BALB/c mouse tumors at 150 mg/kg/day, po administered every other day until day 38 and measured on day 40 by Western blot analysis. In kind it is functional, organism-based. The following applies: HCT-116. In outline: as §5
Data set [14] concerns Mus musculus. The data set can be described thus: Upregulation of p21 protein expression in human HCT116 cells xenografted nude BALB/c mouse tumors at 150 mg/kg/day, po administered every other day until day 38 and measured on day 40 by Western blot analysis. In kind it is functional, organism-based. Particulars: HCT-116. A digest of the protocol: as §5
In data set [15] the test system is Mus musculus. Description: Induction of apoptosis in human HCT116 cells xenografted nude BALB/c mouse tumors assessed as upregulation of caspase-3 protein expression at 150 mg/kg/day, po administered every other day until day 38 and measured on day 40 by Western blot analysis. It counts as functional, organism-based. The following applies: HCT-116. A digest of the protocol:
as §5

For data set [16], the system named is Mus musculus. The data set can be described thus: Induction of apoptosis in human HCT116 cells xenografted nude BALB/c mouse tumors at 100 to 150 mg/kg/day, po administered every other day until day 38 and measured on day 40 by TUNEL assay. It counts as functional, organism-based. Particulars: HCT-116. In outline:
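Tumor sections from orally dosed HCT116-xenograft nude mice underwent TUNEL staining, performed by an outside service. TUNEL-positive cells were counted as a percentage of all cells over eight fields at ×20 magnification.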

For data set [17], the system named is Mus musculus. Description: Toxicity in human HCT116 cells xenografted nude BALB/c mouse assessed as body weight loss at 150 mg/kg/day, po administered every other day until day 38 and measured on day 40. The following applies: in vivo. It counts as organism-based, HCT-116. In outline: as §4
A short description of data set [18]: Cytotoxicity against human TIG7 cells expressing wild-type p53 assessed as growth inhibition after 48 hrs by crystal violet staining based spectrophotometry. The following applies: tig7, 48 h.

As for `COc1ccc(C2=N[C@@H](c3ccc(Cl)cc3)[C@@H](c3ccc(Cl)cc3)N2C(=O)N2CCNC(=O)C2)c(OC(C)C)c1`, the outcome with MCF7 [1], with MCF7 [2], with MCF7 [3], in the data set on IMR-32 and with MCF7 [4] was Active.
By pIC50 is commonly meant the IC50 on a negative log10 scale, so that one unit is a factor of ten. The low end stands for a high IC50, the high end for a low IC50. Consider `CC(C)C(=O)Nc1ccccc1S`, for which the pIC50 in data set [5] is less than 4.60; in [6] it was 5.20; in [7], less than 4.60; in data set [8], less than 4.60. For the same molecule, the “growth inhibition (GI)” value with MCF7 [9], in the data set on A-427, in the data set with HCT-116, in the data set with A-431 and with MDA-MB-468 was “Active” each time.
For `CC(C)C(=O)Nc1ccccc1O`, the negative logarithm of the IC50 (pIC50) in data set [5], in data set [6], in [7] and in data set [8] was less than 4.60 in each case.
Turning to `CCCCCCCC(=O)Nc1ccccc1S`, the pIC50 in data set [5], in data set [6], in [7] and in [8] was less than 4.60 each time.
On to `O=C(Nc1ccccc1S)c1ccc(Cl)nc1`, for which the negative logarithm of the IC50 (pIC50) was 4.82 in [5], 5.05 in data set [6], less than 4.60 in data set [7] and less than 4.60 in data set [8].
For `CC(C)C(=O)Nc1ccccc1SC(=O)C(C)C`, the pIC50 in [5] is 4.88; in data set [6] it was 5.82; in data set [7] it was less than 4.60; in data set [8], less than 4.60. The “growth inhibition (GI)” value with MCF7 [9], with A-427 and in the data set with HCT-116 was “Dose-dependent effect” in each case. For the same molecule, the “growth inhibition (GI)” value in the data set on A-431 and in the data set on MDA-MB-468 was “Active” throughout. In addition, the Activity entry in the data set with MCF7 [1] was “Dose-dependent effect”; with MCF7 [2], “Dose-dependent effect”; in the data set with MCF7 [3], “Dose-dependent effect”; in the data set on Mus musculus [11] it was “Non-toxic”; in the data set with Mus musculus [16] it was “Dose-dependent effect”; in the data set with Mus musculus [17] it was “Non-toxic”. The Activity entry in data set [18] is recorded as “Toxic”. In addition, the result with IMR-32, with MCF7 [4], with Mus musculus [12], in the data set with Mus musculus [13], with Mus musculus [14] and in the data set on Mus musculus [15] was Active. Moreover, in data set [10], the T/C % at 100 mg/kg/day came out at 49%.
In the case of `CC(C)C(=O)Nc1ccccc1OC(=O)C(C)C`, the pIC50 in data set [5], in [6], in [7] and in data set [8] was less than 4.60 each time.
As to `O=C(Nc1ccccc1S)c1ccccc1`, the pIC50 in [5] is less than 4.60; in data set [6], 5.14; in data set [7], less than 4.60; in data set [8], less than 4.60.
For `CC(C)C(=O)Sc1ccccc1NC(=O)c1ccccc1`, the pIC50 is 4.84 in data set [5], 5.34 in data set [6], less than 4.60 in data set [7] and less than 4.60 in data set [8].
As to `O=C(Nc1ccccc1S)c1ccc(Cl)cc1`, the negative-log IC50 (pIC50) is 4.74 in data set [5], 5.47 in data set [6], less than 4.60 in data set [7] and less than 4.60 in data set [8].
